# Calls of active or inactive are those of the source. No cut-off for these calls is given here.
# What was measured:
# [1] = test system: Mus musculus; experiment: Effective dose required to prevent reserpine ptosis in mice, administered (po)orally; type: functional
# In short: (§1)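 Male Swiss-Webster or Harlan ICR mice, five per dose. Drug in saline given po or ip per line. Reserpine 2.5 mg/kg ip 30 min later. Complete absence of ptosis at 45 min after reserpine scored as positive. ED50 by Litchfield-Wilcoxon or Horn method, with 95% confidence intervals.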
# [2] = test system: Mus musculus; experiment: Effective dose required to prevent reserpine ptosis in mice, administered orally(po); type: functional; in short: as §1
# [3] = test system: Mus musculus; experiment: Effective dose required to prevent reserpine ptosis in mice, administered intraperitoneally.; type: functional, organism-based; in short: as §1
# [4] = test system: Mus musculus; experiment: Effective dose required to prevent reserpine ptosis in mice, administered orally(po); NA=Not active at 100 mg/kg; type: functional, organism-based; design: dose 100 mg/kg; in short: as §1
# [5] = test system: Mus musculus; experiment: Effective dose required to prevent reserpine ptosis in mice, administered intraperitoneally; type: functional; conditions: ip; in short: as §1
# [6] = test system: Mus musculus; experiment: Effective dose against yohimbine hydrochloride induced lethality in mice, administered intraperitoneally; type: functional; conditions: ip
# In short: (§2)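 Male Swiss-Webster or Swiss ND/4 mice, 20-24 g, randomized into groups of 10 and housed five per cage. Test drug in saline given ip, with a saline control group. Yohimbine hydrochloride 20 mg/kg sc was given 30 min later, and mice were then reaggregated.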
# [7] = test system: Mus musculus; experiment: Effective dose required to potentiate yohimbine hydrochloride induced lethality in mice, administered intraperitoneally; type: functional; conditions: ip; in short: as §2
# [8] = test system: Mus musculus; experiment: Effective dose required to prevent reserpine ptosis in mice, administered intraperitoneally; NA=Not active at 100 mg/kg; type: functional, organism-based; design: dose 100 mg/kg; in short: as §1
# [9] = test system: Mus musculus; experiment: Effective dose required to prevent reserpine ptosis in mice, administered orally; type: functional; conditions: po; in short: as §1
# [10] = test system: Mus musculus; experiment: Effective dose required to potentiate yohimbine hydrochloride induced lethality in mice, administered intraperitoneally; NA=Not active; type: functional, organism-based
# In short: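 Male Swiss-Webster or Swiss ND/4 mice, 20-24 g, randomized into groups of 10 and aggregated five per cage. Test drug in saline given ip, with a saline control group. Yohimbine HCl (20 mg/kg, sc) injected 30 min later, then mice reaggregated.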
# [11] = test system: Mus musculus; experiment: Electrical shock aggression was evaluated in mice, administered intraperitoneally; type: functional; conditions: ip
# In short: (§3)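 Pairs of mice placed under an inverted 1000 cm3 beaker and shocked through the floor grid (3 mA, 3 Hz) for 2 min. Drug given ip 30 min before testing; scored all-or-none against a saline group. Fighting counted as inhibited when mean attacks fell 1.5 SD below the vehicle mean.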
# [12] = Therapeutic index administered intraperitoneally in mouse; type: organism-based; conditions: in vivo, ip, read-out: Therapeutic index
# In short: (§4)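 Index from mouse LD50 over reserpine-ptosis ED50 by the same route. […] Deaths recorded at 1 and 24 h; Litchfield-Wilcoxon calculation.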
# [13] = Therapeutic index administered perorally in mouse; type: organism-based; conditions: in vivo, po, read-out: Therapeutic index; in short: as §4
# [14] = Lethal dose in mouse p.o.; type: toxicity, organism-based; conditions: in vivo, po
# [15] = Lethal dose in mouse i.p.; type: toxicity, organism-based; conditions: in vivo, ip
# In short: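 Male Swiss-Webster albino mice, 20-24 g, in groups of five. Each group received one dose ip in saline (prepared 30 min before injection) at 10 mL/kg. Mice were held singly for about 5 h, then housed together with food and water. Deaths were counted at 1 and 24 h. LD50 by Litchfield-Wilcoxon.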
# [16] = test system: Mus musculus; experiment: Effective dose required to prevent reserpine ptosis in mice, administered intraperitoneally; NA=Not active at 46 mg/Kg; type: functional, organism-based; in short: as §1
# [17] = test system: Mus musculus; experiment: Electrical shock aggression was evaluated in mice, administered intraperitoneally; NA means no aggression blockade at 46.4 mg/kg; type: functional, organism-based; design: dose 46.4 mg/kg; in short: as §3
# [18] = test system: Mus musculus; experiment: Effective dose required to prevent reserpine ptosis in mice administered (po)orally; NA=Not active; type: functional, organism-based; in short: as §1
# [19] = test system: Mus musculus; experiment: Effective dose required to prevent reserpine ptosis in mice administered orally; type: functional; conditions: po; in short: as §1
# [20] = test system: Mus musculus; experiment: Effective dose required to prevent reserpine ptosis in mice, administered orally; NA=Not active at 100 mg/kg; type: functional, organism-based; design: dose 100 mg/kg; in short: as §1
structure (smiles),measurement,setting,value
C/N=C(/Cc1ccc2cc(O)ccc2c1)NC.Cl,ED50,[1],23.7 mg/kg
Cl.N=C(Cc1ccc2ccccc2c1Cl)N1CCOCC1,ED50,[2],15 mg/kg
CC/N=C(/COc1cc(Cl)c(Cl)cc1Cl)NCC,ED50,[3],inactive
COc1ccccc1N1CCN(C(=N)Cc2ccc3ccccc3c2)CC1,ED50,[4],inactive
COc1ccc(CC/N=C(/N)Cc2ccc3ccccc3c2)cc1OC,ED50,[4],inactive
CC/N=C(/Cc1ccc(F)cc1)NCC,ED50,[3],inactive
C/N=C(\NC)C(c1ccc(Cl)cc1)c1ccc(Cl)cc1.Cl,ED50,[5],2.4 mg/kg
same,ED50,[6],27.2 mg/kg
C/N=C(/Cc1ccc2ccccc2c1Cl)NC.Cl,ED50,[5],11 mg/kg
same,ED50,[1],15 mg/kg
same,ED50,[7],26.1 mg/kg
CC(C)/N=C(/N)Cc1ccc2ccccc2c1,ED50,[4],inactive
CC/N=C(/Cc1c(Cl)cccc1Cl)NCC,ED50,[3],inactive
CC/N=C(/Cc1ccc2cc(C)ccc2c1)NCC,ED50,[8],inactive
C/N=C(/Cc1ccc(C)cc1)NC,ED50,[3],inactive
C/N=C(/Cc1ccc2cc(OC)ccc2c1)NC.Cl,ED50,[5],19 mg/kg
same,ED50,[9],23.7 mg/kg
same,ED50,[10],inactive
C/N=C(/Cc1ccc2ccccc2c1)NC.Cl [NAPACTADINE HYDROCHLORIDE],ED50,[11],12.6 mg/kg
same,ED50,[5],12.6 mg/kg
same,selectivity ratio,[12],5
same,selectivity ratio,[13],34
same,ED50,[2],17.1 mg/kg
same,LD50,[14],584 mg/kg
same,LD50,[15],68.1 mg/kg
same,ED50,[7],0.8 mg/kg
N=C(Cc1ccc2ccccc2c1)N1CCN(c2ccccc2)CC1,ED50,[4],inactive
Cl.N=C(Cc1ccc2ccccc2c1Cl)N1CCC(Cc2ccccc2)CC1,ED50,[9],19.6 mg/kg
Cl.Cl.N=C(Cc1ccc2ccccc2c1Cl)NCCCN1CCOCC1,ED50,[2],3.2 mg/kg
CC/N=C(/Cc1cc(Cl)c(Cl)cc1Cl)NCC,ED50,[16],inactive
Cl.N=C(Cc1ccc2ccccc2c1Cl)N1CCC(O)(c2ccc(Cl)cc2)CC1,ED50,[2],10.8 mg/kg
CN(C)CCCN1c2ccccc2CCc2ccccc21 [IMIPRAMINE],ED50,[11],23 mg/kg
same,ED50,[5],13 mg/kg
same,ED50,[1],14 mg/kg
same,ED50,[7],0.7 mg/kg
Cl.N=C(Cc1ccc2ccccc2c1)N1CCC(O)(Cc2ccccc2)CC1,ED50,[2],22.5 mg/kg
Cl.N=C(Cc1ccc2ccccc2c1Cl)N1CCN(c2cccc(Cl)c2)CC1,ED50,[2],16.2 mg/kg
Cl.N=C(Cc1ccc2ccccc2c1Cl)N1CCC(c2ccccc2)CC1,ED50,[9],8.8 mg/kg
C/N=C(/Cc1ccc([N+](=O)[O-])cc1)NC.Cl,ED50,[5],3.2 mg/kg
same,selectivity ratio,[12],67
same,selectivity ratio,[13],213
same,ED50,[17],inactive
same,LD50,[14],681 mg/kg
same,ED50,[1],3.2 mg/kg
same,LD50,[15],215 mg/kg
same,ED50,[7],20 mg/kg
C/N=C(/Cc1c(O)ccc2ccccc12)NC,ED50,[18],inactive
CC/N=C(/Cc1ccc2ccccc2c1)NCC.Cl,ED50,[5],19.6 mg/kg
same,ED50,[2],31 mg/kg
same,ED50,[7],19.6 mg/kg
Cl.N=C(Cc1ccc2ccccc2c1Cl)N1CCN(c2ccccc2)CC1,ED50,[2],16.2 mg/kg
Cl.Cl.N=C(Cc1ccc2ccccc2c1)NCCN1CCOCC1,ED50,[1],14.7 mg/kg
C/N=C(\NC)c1ccccc1.Cl,ED50,[5],0.8 mg/kg
same,ED50,[7],4 mg/kg
Cl.N=C(Cc1ccc2ccccc2c1)N1CCCCCC1,ED50,[19],11 mg/kg
CCC(=O)C1(c2ccccc2)CCN(C(=N)Cc2ccc3ccccc3c2)CC1,ED50,[4],inactive
COc1ccc2cc(CC(=N)N3CCCC3)ccc2c1,ED50,[4],inactive
Cl.N=C(Cc1ccc2ccccc2c1Cl)N1CCC(O)(c2ccccc2)CC1,ED50,[2],24.5 mg/kg
CC(C)/N=C(/Cc1ccc2ccccc2c1)NC(C)C,ED50,[20],inactive
same,ED50,[8],inactive
